Assay outcomes as filed in PubChem BioAssay.
SENP1 inh = human SENP1 catalytic domain inhibitors, primary screen, biochemical, FRET, uHTS. Sentrin-specific protease 1 (Homo sapiens), Q9P0U3. recombinant SENP1 catalytic domain, CyPet-SUMO1-YPet FRET cleavage. inhibition, % at 10 µM. 360,000 tested, 0.21% active;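 active = inhibition at least 30% at 10 µM, raw YFP signal under a set limit, fluorescence ratio 0.5 to 1.5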;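 note: 0% = enzyme with DMSO and 100% = no enzyme wells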
Target sequence (Q9P0U3 419-644 limits assumed): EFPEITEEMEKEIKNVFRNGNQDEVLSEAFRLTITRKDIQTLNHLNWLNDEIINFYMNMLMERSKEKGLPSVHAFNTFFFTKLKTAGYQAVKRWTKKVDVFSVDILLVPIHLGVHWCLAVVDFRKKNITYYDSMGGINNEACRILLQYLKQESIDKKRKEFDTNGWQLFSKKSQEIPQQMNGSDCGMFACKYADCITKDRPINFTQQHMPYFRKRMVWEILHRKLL
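Test system: hSENP1 catalytic domain, recombinant; Amount: 20 pM final SENP1 enzyme; Medium: Tris pH 8 buffer plus EDTA, NaCl, BME, BSA, NP40, catalase; Schedule: 50 min enzyme reaction, room temperature, light-protected; Technique: FRET fluorescence in CFP and YFP emission channels; Controls: no-enzyme wells low, DMSO-plus-enzyme wells high control.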
ATG4B inh = ATG4B protease inhibitors, primary screen, biochemical, fluorescence, uHTS. Cysteine protease ATG4B (Homo sapiens), Q9Y4P1. ATG4B cleavage of LC3-PLA2, NBD-HPC fluorescence, 1 h. inhibition, % at 8.33 µM. 340,000 tested, 0.51% active. AID 504462, 2011; in the data active = inhibition above about 40%
NR3A LBD binder = binders of NR3A ligand-binding domain, primary screen, biophysical, differential scanning fluorimetry, uHTS; Glutamate receptor ionotropic, NMDA 3A (GRIN3A) ligand-binding domain; Tm shift relative to glycine control, % at 25 µM; AID 1259313, 2017; 340,000 tested, 2.5% active; NR3A LBD differential scanning fluorimetry, Tm shift; 0% = protein alone, 100% = glycine-bound protein;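 active = melting temperature shift of at least 10% of the positive control shift, at one fixed dose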
NadD inh = inhibitors of S. aureus NadD, primary screen, biochemical, colorimetric, uHTS; inhibition, % at 20 µM; purified NadD enzyme, colorimetric absorbance read-out; 360,000 tested, 0.78% active; Nicotinate-nucleotide adenylyltransferase NadD (Staphylococcus aureus N315); in the data active = inhibition above about 26%
UCH37 DUB inh = inhibitors of human UCH37 deubiquitinase, primary screen, biochemical, Ub-AMC cleavage, fluorescence; Ubiquitin carboxyl-terminal hydrolase isozyme L5 (Homo sapiens), Q9Y5K5; purified proteasome/UCH37; inhibition, % (test concentration not listed); 330,000 tested, 0.33% active; AID 588478, 2011;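 active = mean inhibition over replicate wells above about 20%, limit read from the data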;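 note: 0% = compound-free wells with enzyme and 100% = wells lacking proteasome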
Target sequence (Q9Y5K5 whole entry, looked up): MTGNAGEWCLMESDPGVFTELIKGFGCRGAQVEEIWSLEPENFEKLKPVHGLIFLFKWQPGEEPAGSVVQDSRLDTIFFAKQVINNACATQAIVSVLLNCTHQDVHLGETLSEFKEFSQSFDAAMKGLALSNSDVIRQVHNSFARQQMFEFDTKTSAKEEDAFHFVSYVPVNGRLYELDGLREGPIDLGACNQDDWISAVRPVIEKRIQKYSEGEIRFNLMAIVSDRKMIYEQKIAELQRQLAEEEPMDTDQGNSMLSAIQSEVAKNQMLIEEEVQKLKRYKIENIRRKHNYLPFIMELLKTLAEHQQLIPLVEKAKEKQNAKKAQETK
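Material: Human UCH37 enzyme supplied as purified proteasome complex | Schedule: 30 min preincubation with enzyme, 25 min cleavage at room temperature | Detection: AMC fluorescence 355/460 nm | Measure: % inhibition of Ub-AMC cleavage fluorescence | Controls: Wells without proteasome as full block, compound-free enzyme plus substrate as uninhibited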
SENP1 inh conf = human SENP1 catalytic domain inhibitors, confirmation, biochemical, FRET endpoint, single concentration. shares compounds with SENP1 inh. 520 tested, 34% active. inhibition, % at 10 µM. recombinant SENP1, CyPet-SUMO1-YPet FRET cleavage; in the data active = inhibition mostly above about 35%, no sharp cut-off; inactive = mostly below about 32%;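 note: 0% = enzyme with DMSO and 100% = no enzyme control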
SENP1 kinetic = human SENP1 catalytic domain inhibitors, confirmation, biochemical, kinetic FRET, single concentration | 520 tested, 26% active | recombinant SENP1, CyPet-SUMO1-YPet FRET kinetic cleavage | shares compounds with SENP1 inh | inhibition, % at 10 µM; in the data active = inhibition mostly above about 32%, no sharp cut-off; inactive = mostly below about 29%;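 note: 0% = DMSO with enzyme and 100% = no enzyme substrate only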
Starred values were filed as active, the others as inactive; i = inactive; nt = no result shown. Hits are enriched below; roughly 3.6% of the tested compounds scored in any of these assays.

SMILES	SENP1 inh	ATG4B inh	NR3A LBD binder	NadD inh	UCH37 DUB inh	SENP1 inh conf	SENP1 kinetic
O=C(C[n+]1cccc2ccccc21)c1ccc(Br)cc1	57*	2	0	0	3	5	11
COc1ccc(C(C)=NNC(=S)NCc2ccco2)cc1	nt	nt	nt	nt	6	nt	nt
O=[N+]([O-])c1ccc2[nH]c(O)c(N=Nc3ccc(F)cc3)c2c1	56*	-10	0	13	7	10	5
CCOC(=O)c1c(NC(=O)c2cc(-c3ccc(O)cc3)on2)sc(C(C)=O)c1C	31*	-8	0	7	1	-3	-8
N#CC1=C(N2CCCCC2)c2cc3c(n2C1=O)CCCC3	51*	-3	-2	2	-1	23	11
O=C(O)c1ccc(N/N=C/c2cccc3nccnc23)cc1	53*	0	0	-1	nt	46*	39*
CSc1ccc(C=NNC(=O)CN2CCN(Cc3ccc(Cl)cc3)CC2)cc1	nt	nt	nt	nt	2	nt	nt
C=CCc1cccc(/C=N/NC(=O)CNc2ccccc2)c1O	-5	-2	6	-7	nt	nt	nt
O=C(c1ccc(F)cc1)c1cnc(Nc2ccccc2)s1	-44	-2	-2	-1	-9	nt	nt
N=c1oc2ccc([N+](=O)[O-])cc2cc1C(=O)NCc1ccccc1	57*	1	-3	3	5	60*	34
O=C1C2C(c3ccccc3)C=CC(c3ccccc3)C2C(=O)N1c1ccccn1 (configuration not stated)	41*	3	-1	2	5	54*	46*
O=C(COc1ccccc1)NCC(=O)NN=Cc1ccc(Br)cc1	nt	nt	nt	nt	5	nt	nt
O=C(/C=C\Nc1ccc(Br)cc1)c1cccnc1	-29	33	-1	-2	-1	nt	nt
CCOC(=O)C(=NNc1ccccc1)Sc1nnc(CCc2ccccc2)n1-c1ccccc1	nt	nt	nt	nt	4	nt	nt
COc1cc2cc(-c3ccc(OC)c(OC)c3C)nc(N)c2cc1OC	0	-5	-1	-5	-16	nt	nt
Cc1c(C(=O)OC/C(O)=C(\C#N)c2nc3ccccc3[nH]2)oc2ccccc12	-73	-5	3	10	2	nt	nt
O=C(Nc1ccc(C(=O)N2CCCCC2)cc1)c1cccs1	0	4	-1	-6	3	nt	nt
O=C(NN=Cc1cccnc1)c1cccc(Br)c1	nt	nt	nt	nt	5	nt	nt
Cc1nc2ccc(NS(=O)(=O)c3ccc(Br)cc3)cc2s1	41*	-8	-13	11	0	23	22
O=[N+]([O-])c1ccc(-c2cn(-c3ccccc3F)c(=S)[nH]2)cc1	30*	10	1	7	2	13	11
CCOC(=O)c1c2c3c(c(Cl)ccc3[nH]c1=O)C(=O)c1ccccc1-2	57*	-1	-4	4	7	40*	24
COc1ccc(NC(=O)CCC(=O)c2ccc(-c3ccccc3)cc2)cc1	40*	5	0	4	6	-1	-6
CC(=NNC(=O)c1cccc(NN=C(C)c2ccccc2)c1)c1ccccc1	nt	nt	nt	nt	3	nt	nt
COc1cc(/C=C/c2ccc3cccc(OC)c3n2)c(O)c([N+](=O)[O-])c1	2	-9	-4	4	0	nt	nt
O=C1CC[C@@H]2C[C@@]3(C[C@@H]4CCN1[C@H]24)Nc1cc([N+](=O)[O-])ccc1NC3=NCc1ccccc1	55*	4	10	0	nt	42*	26
SMILES	SENP1 inh	ATG4B inh	NR3A LBD binder	NadD inh	UCH37 DUB inh	SENP1 inh conf	SENP1 kinetic
Cc1nc(-c2cccc(NC(=O)c3cc4cc(Br)ccc4oc3=O)c2)cs1	38*	3	0	20	-2	-9	-6
COc1ccc(C=NNc2ccc(C(=O)O)cc2)c(OC)c1OC	nt	nt	nt	nt	9	nt	nt
Cc1c(-n2cc(C(=O)c3cc(Cl)ccc3O)cc(C#N)c2=O)c(=O)n(-c2ccccc2)n1C	61*	-8	1	-1	4	53*	40*
CN(C)Cc1c(C(=O)NN=CC2CC=CCC2)nnn1-c1nonc1N (configuration not stated)	nt	nt	nt	nt	4	nt	nt
CC(=NNC(=O)Cn1c(-c2ccccn2)nc2ccccc21)c1cccc(O)c1	nt	nt	nt	nt	1	nt	nt
O=C(CCCN1C(=O)S/C(=C/C=C/c2ccccc2)C1=O)Nc1ccc(C(=O)O)cc1	2	13	2	18	15	nt	nt
N#C/C(C(=O)N1CCOCC1)=C1/SC(Cc2ccccc2)C(=O)N1c1ccccc1 (configuration not stated)	37*	-6	0	-4	2	-5	4
Cc1cc(F)ccc1NC(=O)c1ccc(NS(=O)(=O)c2cccs2)cc1	0	nt	nt	-3	nt	nt	nt
CCCC(=Nc1ccccc1)C1=C(O)C(C(=O)OC)C(C)(C)CC1=O (configuration not stated)	6	-1	1	3	2	nt	nt
CC(=NNc1ccc([N+](=O)[O-])cn1)c1ccc(N)cc1	41*	4	0	-3	11	22	13
CCN(CC)S(=O)(=O)c1cc([N+](=O)[O-])ccc1N=Nc1c(O)[nH]c2ccccc12	46*	1	18*	11	6	4	3
C=CCNC(=O)c1cccc2c1C(=O)c1ccc(N3CCOCC3)cc1S2(=O)=O	80*	-7	0	-2	7	61*	45*
O=C(N/N=C/c1ccc(N2CCOCC2)cc1)c1cccs1	32*	-11	3	7	nt	15	13
O=C(CNC(=O)c1ccc2c(c1)OCCO2)NN=Cc1ccco1	nt	nt	nt	nt	3	nt	nt
O=C1CC(c2ccccc2)Cc2nc3nc(C(F)(F)F)nn3cc21 (configuration not stated)	63*	-2	1	3	4	9	10
COc1ccc(O)c(C(=O)c2cc(C#N)c(=O)n(CC3CCCO3)c2)c1 (configuration not stated)	39*	3	-1	-3	0	30	36*
O=c1c2ccccc2nc(/C=C/c2cc(Br)ccc2O)n1CCO	76*	-16	4	3	0	84*	45*
COc1ccccc1N1C(=O)S/C(=C\c2ccc(C)s2)C1=O	40*	3	2	-11	2	13	14
CC(=NNS(=O)(=O)c1ccc(Br)cc1)c1ccc(NC(=O)c2ccc(C)o2)cc1	nt	nt	nt	nt	2	nt	nt
